In the library only some 3.5% were active in any assay of this set; here they are far more common.
MrgX1 antagonist = blocks BAM8-22 activation of human MrgX1 receptor; AID 588676; MRGX1-HEK293 calcium flux, Fluo-4, BAM8-22 antagonism; stronger effect = lower value; Q96LB2; B-score at 10 µM; 310,000 compounds, 1.3% hits;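 active = calcium-response B-score plate-corrected more than 3 library SD below zero, starting fluorescence within 5 deviations, no agonist response on first addition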;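 note: peak minus trough fluorescence over baseline after final BAM8-22 challenge near maximal dose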
Target sequence (Q96LB2 whole entry, looked up): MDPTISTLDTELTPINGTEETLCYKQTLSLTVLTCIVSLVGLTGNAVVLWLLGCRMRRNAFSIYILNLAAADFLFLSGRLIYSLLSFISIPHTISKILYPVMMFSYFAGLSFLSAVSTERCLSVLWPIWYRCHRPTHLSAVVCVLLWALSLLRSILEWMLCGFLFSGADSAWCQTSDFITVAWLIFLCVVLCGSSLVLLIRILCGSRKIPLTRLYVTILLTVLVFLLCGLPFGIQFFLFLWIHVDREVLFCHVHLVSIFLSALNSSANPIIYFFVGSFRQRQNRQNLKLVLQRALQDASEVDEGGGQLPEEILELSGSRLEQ
MrgX1 allo act = allosterically activates human MrgX1 receptor signaling; MrgX1-HEK293, Fluo-4 calcium flux, FDSS; stronger effect = higher value; B-score at 10 µM; 310,000 compounds, 0.63% hits;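 active = plate-corrected calcium response at least 3 library SD above typical, normal starting fluorescence, not activating the receptor alone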;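 note: compound read alongside a low EC10 to EC30 dose of BAM8-22 agonist; peak minus trough fluorescence over baseline measured at the second addition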
RGS4 act = potentiators or activators of RGS4; HEK293 M3R/inducible RGS4, carbachol calcium flux Fluo4; stronger effect = lower value; B-score at 10 µM; 310,000 compounds, 0.92% hits;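 active = B-score of the integrated calcium signal more than 4 SD below the library mean, with starting fluorescence not abnormally high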;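 note: negative B-score means reduced calcium response which marks RGS4 activation or potentiation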
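Material: M3R-expressing HEK293 line, RGS4 induced by doxycycline | Schedule: Overnight RGS4 induction, 30 min dye load 37 °C, 20 min compound RT | Measured by: Fluo4 fluorescence kinetic imaging of calcium | Read-out: Integrated calcium ratio converted to B score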
RGS4 inh = inhibitors of human RGS4; P49798; HEK293 M3R/RGS4 inducible, Fluo-4 calcium flux; stronger effect = higher value; triggered by carbachol at its EC20; B-score at 10 µM; 310,000 compounds, 0.45% hits;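 active = B-score, a plate-corrected calcium signal, over three deviations above library mean, with baseline fluorescence within five deviations of library mean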;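 note: RGS4 expression induced by doxycycline in cells with stable M3 receptor; B-score is computed from the integrated fluorescence ratio over baseline after carbachol; higher B-score means a larger calcium signal and so more RGS4 inhibition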
Target sequence (P49798 whole entry, looked up): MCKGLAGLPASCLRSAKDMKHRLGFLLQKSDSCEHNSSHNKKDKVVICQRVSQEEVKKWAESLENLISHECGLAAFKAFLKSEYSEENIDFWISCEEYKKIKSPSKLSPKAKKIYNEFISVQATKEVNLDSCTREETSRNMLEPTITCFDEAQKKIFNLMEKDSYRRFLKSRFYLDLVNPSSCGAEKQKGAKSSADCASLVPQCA
MrgX1 ag = activates human MrgX1 receptor signaling; Q96LB2; MrgX1-HEK293 cells, Fluo-4 calcium fluorescence, agonist mode; stronger effect = higher value; B-score at 10 µM; 310,000 compounds, 0.44% hits; AID 588627;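 active = calcium response B-score plate-corrected fluorescence ratio at least 3 library SD, with starting fluorescence B-score inside 5 SD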
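Test system: HEK293 cells stably expressing human MrgX1 receptor; amount: 15,000 cells per well; doses: compound delivered in addition one of three; times: overnight plating before 1 h dye loading; detection: Fluo-4 NW calcium-flux fluorescence, kinetic read; read-out basis: B-scored fluorescence response ratio; controls: positive and negative controls per plate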
RGS4 block valid = RGS4 inhibitor validation; 1,700 compounds, 65% hits; shares compounds with RGS4 inh; HEK293 M3R/RGS4, carbachol calcium Fluo-4 fluorescence; carbachol added at its EC20; 0 = buffer wells, 100 = carbachol control; calcium response, % at 10 µM;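 active = duplicate-averaged calcium response above the buffer-only control mean plus 5 SD of those controls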;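 note: integrated fluorescence ratio F max minus min over baseline F0; higher response in RGS4-induced cells means RGS4 inhibition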
RGS4 uninduced = counter-screen for RGS4 inhibitors: effect in non-induced cells; shares compounds with RGS4 inh; HEK293 M3R non-induced, carbachol calcium Fluo-4; submaximal (EC20) carbachol stimulus; buffer wells 0%, carbachol control wells 100%; activity (percent), % at 10 µM; 1,900 compounds, 20% hits; call rule not given here;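 note: RGS4 induction absent so cells express M3R without RGS4; higher means more calcium signal and flags a non-specific hit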
M3R basal Ca ctr = second counter-screen for RGS4 inhibitors: non-induced cells without carbachol. AID 493001. HEK293 M3R/RGS4 non-induced, Fluo-4 calcium, no carbachol; normalised: buffer wells 0%, carbachol wells 100%. shares compounds with RGS4 inh. 1,900 compounds, 22% hits. calcium response (agonist-mode artifact), % at 10 µM;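 active = duplicate-averaged calcium rise in uninduced cells above buffer wells' mean plus 5 SD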
Active calls of the source: *; i = inactive; x = no result given.

SMILES	MrgX1 antagonist	MrgX1 allo act	RGS4 act	RGS4 inh	MrgX1 ag	RGS4 block valid	RGS4 uninduced	M3R basal Ca ctr
CCCCn1c(SCC(N)=O)nc2ccc(N3CCOCC3)cc2c1=O	i	i	i	i	i	x	x	x
O=c1[nH]nc(-c2ccc(F)cc2)cc1Cc1ccc(F)cc1	i	i	i	i	i	x	i	i
C[C@]12C(=O)N(c3cccc(F)c3)C(=O)N1[C@@H]1c3ccccc3OC[C@@H]1[C@H]2c1ccccc1	i	i	i	i	i	i	i	i
CN1C/C(=C/c2ccsc2)C(=O)/C(=C/c2ccsc2)C1	i	i	i	6.8*	i	9.5%*	i	i
O=C1c2cc(O)cc(O)c2C(=O)c2c1cc(O)c([C@@H](CO)CCO)c2O	i	i	i	6.3*	i	18%*	i	67%*
COc1ccc(/C=C\C(=O)c2c(O)ccc3c(C)cc(=O)oc23)cc1OC	i	i	i	6.7*	i	8.0%*	i	i
CCN(CC(=O)NC(C)C)Cc1nc2c(Br)cc(Br)cc2c(=O)[nH]1	i	i	i	5*	i	25%*	i	12%*
CC1C[N+](=C2C=C(N3CCOCC3)CC(C)(C)C2)CC(C)O1 (stereo not given)	i	i	i	i	i	x	x	x
COc1ccc(-c2cc(C(F)(F)F)c3c(N)c(C(=O)NCCSC)sc3n2)cc1	i	i	i	i	i	x	x	x
Cc1nn2c(-c3ccncc3)ccnc2c1Br	i	i	i	i	i	i	i	i
CCCC(C)c1nnc(NC(=O)COc2ccc3c(c2)OCO3)s1 (stereo not given)	i	i	i	i	i	x	x	x
CCOC(=O)C(C)/C(C)=N/NC(N)=S (stereo not given)	i	i	i	17*	i	54%*	i	i
O=C(NCc1ccco1)c1nc2c(nnn2Cc2cccc(Cl)c2)c(=O)[nH]1	i	i	i	8*	i	22%*	i	i
CCc1ccc(OCCCCCn2ccnc2)cc1	i	i	i	i	i	x	x	x
CC(=O)Oc1ccc2ccccc2c1C(NC(=O)Cc1ccccc1)c1ccccc1 (stereo not given)	i	i	i	5.5*	i	14%*	30%*	i
CN1CCN(CCC(=O)N2c3ccccc3Sc3ccc(Cl)cc32)CC1	i	i	i	i	i	x	x	x
O=C(CSc1nnc(-c2ccccc2)n1Cc1ccccc1)N1CCOCC1	i	i	i	i	i	x	x	x
O=C(O)COc1ccc(/C=C2/SC(=S)N(Cc3ccccc3)C2=O)cc1	i	i	i	i	i	x	42%*	i
C=C1C(=O)O[C@@H]2C[C@@H](C)[C@@H]3C=CC(=O)[C@@]3(C)[C@@H](OC(C)=O)[C@H]12	i	i	i	7.6*	33*	22%*	i	11%*
O=c1c2c(-c3ccccc3)csc2ncn1/N=C/c1ccc(O)c([N+](=O)[O-])c1	i	i	i	i	i	x	x	x
N#Cc1ccc(C2=NC(C(F)(F)F)(C(F)(F)F)c3c(n(Cc4ccco4)c(=O)[nH]c3=O)N2)cc1	i	i	i	6.1*	37*	13%*	i	16%*
O=C(O)c1ccc2c(=O)n3c(nc2c1)/C(=C/c1ccc(Cl)c(Cl)c1)CC3	i	i	i	16*	i	30%*	i	i
COc1cc(C(C[N+](=O)[O-])c2c(-c3ccccc3)cc3ccccn23)cc(OC)c1OC (stereo not given)	i	i	i	i	i	x	i	i
CCOc1ccc(N(CC(=O)NCCc2ccc(Cl)cc2)S(=O)(=O)c2c(C)[nH]c(=O)[nH]c2=O)cc1	i	i	i	i	i	x	x	x
COc1ccccc1N1CC(C(=O)Nc2ccccc2N2CCCC2)CC1=O (stereo not given)	i	i	i	i	i	x	x	x
SMILES	MrgX1 antagonist	MrgX1 allo act	RGS4 act	RGS4 inh	MrgX1 ag	RGS4 block valid	RGS4 uninduced	M3R basal Ca ctr
O=C(CC1C(=O)NCCN1C(=O)c1ccc([N+](=O)[O-])cc1)Nc1ccc(F)cc1 (stereo not given)	i	i	i	i	i	x	x	x
O=C(NC1CCN(Cc2ccccc2)CC1)c1ccccc1OCc1ccccc1	i	i	i	i	i	x	x	x
CSc1nc(N(C)CCO)c2sc3nc(-c4ccco4)c4c(c3c2n1)CCC4	i	i	i	4.9*	i	i	i	10%*
O=C(NC(=S)Nc1cccnc1Cl)c1ccc(F)cc1	i	i	i	i	i	x	x	x
CCN(CC(=O)NCc1cccs1)C(=O)c1ccc(-c2cccc(C(F)(F)F)c2)o1	i	i	i	i	i	x	x	x
COc1ccccc1CNC(=O)COC(=O)c1c(C)nn(-c2ccccc2)c1Cl	i	i	i	18*	i	i	i	i
COc1cc(C(=O)OCC(=O)Nc2cc(S(=O)(=O)N3CCOCC3)ccc2C)ccc1OCC(C)C	i	i	i	i	i	x	x	x
N#Cc1c(N)nc(SCC(=O)NC2CCCCC2)c(C#N)c1-c1ccc(Cl)cc1	i	i	i	i	i	x	x	x
CCc1ccc(S(=O)(=O)Nc2ccc(O)c3ccccc23)cc1	i	i	i	4.7*	i	10%*	i	i
CCC(=O)N(CCO)Cc1cc2ccc(C)c(C)c2[nH]c1=O	i	i	i	i	i	x	x	x
O=[N+]([O-])c1cc(C(F)(F)F)ccc1NCCc1c[nH]c2ccc(O)cc12	i	i	i	13*	i	20%*	i	i
O=C(NCc1ccc(Cl)cc1)c1cccc2c1C(=O)N(CC1CCCO1)C2 (stereo not given)	i	i	i	i	i	x	x	x
CC(=O)N1N=C(c2c(-c3ccccc3)c3cc(C)ccc3[nH]c2=O)CC1c1ccco1 (stereo not given)	i	i	i	i	i	x	i	i
Cc1cc2ccccn2c1C(=O)c1ccccc1F	i	i	i	i	i	x	x	x
COc1cccc(OC)c1C(=O)N1CCN(C(=O)c2ccc(-c3ccccc3)cc2)CC1	i	i	i	i	i	x	x	x
COc1cc(/C=C2/C(=O)ON=C2c2ccccc2)ccc1O	i	i	i	11*	28*	38%*	i	97%*
Cc1ccccc1N=C1NC(=O)/C(=C/c2cccnc2)S1	i	i	i	i	i	x	46%*	i

Source: PubChem BioAssay (Johns Hopkins Ion Channel Center)
